High-throughput results: PubChem, Johns Hopkins Ion Channel Center
TRPC4 agonist = opens the mouse TRPC4 cation channel. HEK293 TRPC4beta/mu-opioid, Fluo4 calcium fluorescence; stronger effect = higher value. B-score at 10 µM. 0.49% of 310,000 active;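 active = B-score above 5 SD of library B-scores, and initial fluorescence ratio not above library mean plus 5 SD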;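 also: positive B-score marks a calcium rise read as TRPC4 activation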
Target sequence (Q9QUQ5 whole entry, looked up): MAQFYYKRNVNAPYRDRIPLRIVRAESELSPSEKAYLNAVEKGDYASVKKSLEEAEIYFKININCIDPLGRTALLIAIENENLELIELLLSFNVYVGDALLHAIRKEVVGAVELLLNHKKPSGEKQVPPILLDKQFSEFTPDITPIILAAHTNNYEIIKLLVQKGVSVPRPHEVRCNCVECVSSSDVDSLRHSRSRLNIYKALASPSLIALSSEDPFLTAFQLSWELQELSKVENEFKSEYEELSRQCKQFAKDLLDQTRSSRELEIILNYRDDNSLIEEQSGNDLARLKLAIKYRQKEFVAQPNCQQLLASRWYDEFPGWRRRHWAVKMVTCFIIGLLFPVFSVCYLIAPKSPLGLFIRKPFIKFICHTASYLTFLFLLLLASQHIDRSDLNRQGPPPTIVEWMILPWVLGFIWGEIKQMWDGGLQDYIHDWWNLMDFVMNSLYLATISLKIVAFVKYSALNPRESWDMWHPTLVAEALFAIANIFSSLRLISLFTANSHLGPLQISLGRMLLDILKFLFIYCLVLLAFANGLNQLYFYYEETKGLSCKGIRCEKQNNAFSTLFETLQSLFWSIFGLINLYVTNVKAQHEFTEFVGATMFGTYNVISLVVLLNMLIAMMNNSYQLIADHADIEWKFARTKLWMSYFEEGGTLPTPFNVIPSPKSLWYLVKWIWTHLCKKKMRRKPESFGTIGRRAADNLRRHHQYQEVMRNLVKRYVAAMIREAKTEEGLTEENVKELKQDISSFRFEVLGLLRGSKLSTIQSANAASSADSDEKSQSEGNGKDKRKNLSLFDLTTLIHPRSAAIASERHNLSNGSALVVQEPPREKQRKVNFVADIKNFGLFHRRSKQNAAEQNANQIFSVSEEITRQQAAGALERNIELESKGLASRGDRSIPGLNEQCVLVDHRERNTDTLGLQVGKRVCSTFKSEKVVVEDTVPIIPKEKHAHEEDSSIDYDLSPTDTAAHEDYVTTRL
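Assay system: HEK293 stable line with TRPC4beta plus mu-opioid receptor. Times: dye 45 min RT, read 110 s. Measured by: kinetic Fluo4 calcium fluorescence. Measure: B score of integrated ratio. Controls: assay buffer as low control, maximal DAMGO as high control.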
TRPC6 activator = activates the mouse TRPC6 cation channel | AID 2550 | 0.13% of 310,000 active | Q61143 | HEK293-TRPC6 membrane potential dye fluorescence; stronger effect = higher value | B-score at 10 µM;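 active = B-score of the integrated fluorescence ratio above library mean plus 3 SD, and starting fluorescence ratio within library mean plus 5 SD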;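 also: higher score means more depolarization so channel activation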
TRPC6 inh = inhibitors of mouse TRPC6 channel | Q61143 | 1.1% of 310,000 active | B-score at 10 µM | HEK293-TRPC6, membrane potential dye, ACh-evoked depolarization; stronger effect = lower value;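 active = B-score under library mean minus 3 SD, initial fluorescence not abnormally high, positive integrated signal ratio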;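 also: B-score derived from integrated fluorescence ratio over the kinetic read; more negative B-score means stronger inhibition of depolarization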
TRPC4 inh = TRPC4 (mouse) channel inhibition; Q9QUQ5; 0.39% of 300,000 active; HEK293 TRPC4beta/mu-opioid, DAMGO-evoked Fluo4 calcium flux; stronger effect = lower value; AID 2247; B-score at 10 µM;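 active = B-score over 3 SD under the library average, no early fluorescence shift, positive overall ratio signal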
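material = TRPC4beta/mu-opioid receptor HEK293 cell line | probe or stimulus = sequential submaximal and maximal DAMGO stimulation | compound dosing = one concentration per compound | measured by = Fluo4 Ca2+ flux fluorescence | evaluation = integrated fluorescence ratio relative to baseline, converted to per-well B score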
TRPC4 PAM = TRPC4 (mouse) allosteric potentiation. Q9QUQ5. 0.42% of 310,000 active. HEK293 TRPC4beta/mu-opioid, DAMGO EC20, Fluo-4 Ca2+ flux; stronger effect = higher value. AID 2227. B-score at 10 µM;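 active = B-score of calcium response area above 5 SD of library B-scores, with initial fluorescence ratio within 5 SD of library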;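 also: B-score of integrated fluorescence ratio over time as area under calcium response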
TRPC4 spec 2 = second selectivity test of TRPC6 inhibitors: effect on mouse TRPC4; shares compounds with TRPC6 inh; HEK293 TRPC4/MOR, membrane potential dye fluorescence; channel activated by saturating DAMGO dose; inhibition, % at 10 µM; 42% of 920 active; AID 2776;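 active = compounds whose fluorescence signal differed from control wells by over 3 SD, either direction, in both duplicate plates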
TRPC4 spec = tests whether TRPC6 inhibitors also affect mouse TRPC4; AID 2777; 61% of 920 active; activity change, negative = inhibition, % at 10 µM; shares compounds with TRPC6 inh; HEK293 TRPC4/mu-opioid, membrane potential fluorescence;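 active = rise or fall in signal beyond 3 SD of buffer-only wells in both replicate plates, either sign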;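 also: integrated kinetic ratio of fluorescence range over baseline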
HEK293 MPD ctr 2-1 = parental HEK293 nonspecific activity of TRPC6 inhibitors, second screen. signal change vs control, % at 10 µM. parental HEK293 membrane potential dye fluorescence; maximal acetylcholine challenge after compound addition. 31% of 920 active. shares compounds with TRPC6 inh;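 active = membrane potential signal moving either way by over 3 SD of the maximum-effect control, in both duplicate plates, meaning non-specific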
HEK293 MPD ctr-1 = parental HEK293 nonspecific activity of TRPC6 inhibitors. shares compounds with TRPC6 inh. 60% of 920 active. parental HEK293 membrane potential dye fluorescence. membrane potential signal change, % at 10 µM;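 active = membrane potential signal shifting up or down by more than 3 SD of buffer-only wells, on both duplicate plates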
HEK293 MPD ctr-2 = counter-screen for TRPC6 modulators: effect in parental HEK293 cells; shares compounds with TRPC6 inh; membrane potential dye fluorescence; membrane potential signal change, % at 10 µM; 51% of 2,400 active;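 active = membrane potential signal moves up or down beyond 5 SD from buffer-only wells, on both duplicate plates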
HEK293 MPD ctr 2-2 = second check of TRPC6 modulator effects in parental HEK293 cells | 14% of 2,400 active | membrane potential dye fluorescence; after compound, maximal acetylcholine stimulation | shares compounds with TRPC6 inh | inhibition, % at 10 µM | AID 488926;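 active = membrane potential signal drops by more than 5 SD from the mean control signal, in both duplicate plates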;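 also: plate controls were acetylcholine ECmax control wells for no effect and buffer only wells for full effect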
TRPC4 ctr mod = tests whether TRPC6 modulators also affect mouse TRPC4; shares compounds with TRPC6 inh; HEK293 TRPC4/mu-opioid, membrane potential fluorescence; percent change from control (negative = decrease, positive = increase), % at 10 µM; 69% of 2,400 active;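 active = membrane potential signal moved up or down beyond 5 SD of buffer control wells, in both duplicate plates, actives on both sides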;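 also: plate controls were assay buffer wells for no effect and DAMGO maximal-effect wells for full effect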
TRPC4 ctr inh 2 = mouse TRPC4 off-target activity of TRPC6 modulators, second screen; HEK293 TRPC4/mu-opioid, membrane potential dye fluorescence; stimulated with maximal-effect DAMGO; inhibition, % at 10 µM; shares compounds with TRPC6 inh; 55% of 2,400 active;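 active = drop in membrane potential signal beyond 5 SD of the control wells in both duplicate plates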;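 also: TRPC4 counter screen for TRPC6 hits run under conditions tuned for TRPC6 not TRPC4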
TRPC6 block conf = mouse TRPC6 inhibitor confirmation. shares compounds with TRPC6 inh. HEK293-TRPC6, membrane potential dye, ACh-evoked depolarization. inhibition, % at 10 µM. 43% of 3,300 active;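 active = fluorescence ratio falls more than 5 SD below the full-stimulation control mean, in both duplicate runs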;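 also: integrated fluorescence ratio of peak minus minimum over baseline after agonist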
TRPC6 act confirm = mouse TRPC6 activator confirmation. 11% of 2,800 active. activation, % at 10 µM. AID 488961. shares compounds with TRPC6 inh. HEK293-TRPC6 membrane potential dye fluorescence, FDSS;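 active = ratio signal rise beyond 5 SD above unstimulated control wells' mean, seen in both duplicate runs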;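 also: plate controls were buffer EC0 wells for no effect and acetylcholine ECmax response for full effect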
* marks the source's active call; other numbers are inactive results; i = inactive. An excerpt weighted towards active compounds, which were near 2.3% of everything screened.

SMILES	TRPC4 agonist	TRPC6 activator	TRPC6 inh	TRPC4 inh	TRPC4 PAM	others
Clc1ccc2sc(C3CCNCC3)nc2c1	187*	i	-6.02*	i	i	HEK293 MPD ctr-2=i;HEK293 MPD ctr 2-2=i;TRPC4 ctr mod=47.0%*;TRPC4 ctr inh 2=52.5%*;TRPC6 block conf=i;TRPC6 act confirm=i
CCn1c(=O)n(CC(=O)N2CCC3(CC2)OCCO3)c(=O)c2ccccc21	i	i	i	i	i
Cn1cccc1CNCCc1ccccc1F	i	i	i	i	i
CC(C)N1CCN(Cc2c[nH]c3ccccc23)CC1CCO (stereo not given)	i	i	i	i	i
O=C(Nc1ccccc1Cl)OC1CN2CCC1CC2 (stereo not given)	i	i	i	i	25*
CN(C)c1ccc(-[n+]2c(-c3ccccc3)cc(-c3ccccc3)cc2-c2ccccc2)cc1	i	i	i	i	11*
CCCCN1C(=O)NC(=O)C2(Cc3c(nc4c(C)cccn4c3=O)N3CCc4ccccc4C32)C1=O (stereo not given)	i	i	i	i	19*
Nc1ncc2[nH]cnc2n1	i	i	i	i	i
CCOc1ccc(-c2c(C)n(-c3ccc(OCC)cc3)c3[n+]2CCCCC3)cc1	i	13.3*	-9.44*	i	i
O=C1Nc2ccc(Br)cc2C(c2ccc(Cl)cc2)=NC1O (stereo not given)	i	i	i	i	i
O=c1cc(CN2CCNCC2)nc2sccn12	i	i	i	i	i
CNc1cc(N2CCNCC2)ccc1[N+](=O)[O-]	i	i	i	i	13*
CN(C)c1ccc(/C=C/[N+](=O)[O-])cc1	i	18.8*	i	i	i
Cc1ccc(-c2nc3ccccc3c(=O)n2-c2cccc(C)n2)cc1	i	i	-6.01*	i	i	HEK293 MPD ctr-2=i;HEK293 MPD ctr 2-2=i;TRPC4 ctr mod=i;TRPC4 ctr inh 2=i;TRPC6 block conf=i;TRPC6 act confirm=i
FC(F)(F)Oc1ccc(NC2=NCCCS2)cc1	i	i	i	i	i
CCOC(=O)C1(CCc2ccccc2)CCN(Cc2cccc3c2OCO3)CC1	i	i	i	-6*	i
COc1cc(OC)c(OC)cc1CNCCc1cccc(F)c1	i	i	i	i	i
Cc1cc(C)c2c(ccc3cccc[n+]32)c1	i	i	-7.62*	i	i	HEK293 MPD ctr-2=-260.0%*;HEK293 MPD ctr 2-2=96.0%*;TRPC4 ctr mod=-39.5%*;TRPC4 ctr inh 2=59.5%*;TRPC6 block conf=69.0%*;TRPC6 act confirm=i
CN1CCN(Cc2cc(=O)n3ccsc3n2)CC1	i	i	i	i	27*
CCc1ccc(CNCCc2ccc(F)cc2)cc1	i	i	i	i	i
CCN(CC)c1ccc(CNCCc2ccc(F)cc2)cc1	51*	i	i	i	i
c1nc2nc3c(c(N4CCNCC4)n2n1)CCCC3	i	i	i	i	i
CCN1C[C@]2(C)CC[C@H](OC)[C@]34C2[C@H](OC(C)=O)[C@@]2(OCO[C@@]25C[C@H](OC)[C@H]2C[C@]3(O)C5[C@H]2OC)[C@@H]14	i	i	i	i	i
Cc1ccc(C(=O)NC2CC3CCC(C2)N3)cc1 (stereo not given)	i	i	i	-5*	i
Cc1c(N=Nc2c(O)[nH]c(=S)[nH]c2=O)c(=O)n(-c2ccccc2)n1C	i	i	i	i	i
SMILES	TRPC4 agonist	TRPC6 activator	TRPC6 inh	TRPC4 inh	TRPC4 PAM	others
COCCN(C(=O)COC(=O)Cc1ccccc1)c1c(N)n(Cc2ccccc2)c(=O)[nH]c1=O	i	i	i	i	i
O=c1[nH]c(O)c(Cc2ccc3c(c2)OCO3)c(=O)[nH]1	i	i	i	i	i
O=[N+]([O-])c1ccc(N2CCNCC2)cc1NCC1CCCO1 (stereo not given)	i	i	i	i	i
Cc1nn(Cc2ccc(Cl)cc2Cl)c(Cl)c1C(=O)O	i	i	i	i	i
Clc1cccc(N2CCNCC2)c1Cl	i	i	-8.96*	i	i	TRPC4 spec 2=72.5%*;TRPC4 spec=-0.4%*;HEK293 MPD ctr 2-1=i;HEK293 MPD ctr-1=1.9%*;TRPC6 block conf=55.5%*;TRPC6 act confirm=i
Cc1ccc(-c2nc3ccccc3c(=O)n2-c2cc(C)ccn2)cc1	i	i	i	i	i
Fc1ccc(C[n+]2c(-c3ccccc3)cc(-c3ccccc3)cc2-c2ccccc2)cc1	i	i	-6.91*	i	i	TRPC4 spec 2=75.0%*;TRPC4 spec=4.2%*;HEK293 MPD ctr 2-1=232.5%*;HEK293 MPD ctr-1=3.5%*;TRPC6 block conf=56.4%*;TRPC6 act confirm=i
CCOC(=O)Cc1csc(NC(=O)c2c(O)c3ccccc3n(CCC(C)C)c2=O)n1	i	i	i	i	i
COc1cc2c3cc1Oc1cc(ccc1O)C[C@@H]1c4c(cc(OC)c(O)c4Oc4ccc(cc4)C[C@H]3N(C)CC2)CCN1C	117*	i	i	i	i
